From ChEMBL document CHEMBL1800052, “Regioselective Suzuki coupling of dihaloheteroaromatic compounds as a rapid strategy to synthesize potent rigid combretastatin analogues” (J Med Chem, 2011)
Active and inactive are the calls of the source. No cut-off for these calls is given here.

Experiments:
SH-SY5Y [1] = assay: Cytotoxicity against human SH-SY5Y cells assessed as cell viability at 1 uM after 48 hrs by MTT assay; type: functional; conditions: read-out: Activity
Outline: (§1)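 SH-SY5Y cells in 50% DMEM/50% F-12 with 10% FBS, 2 mM L-glutamine, penicillin and streptomycin, grown 48 h with or without compound. Cells were washed in Locke's solution (pH 7.6), given MTT (250 μg/mL) for 30 min at 37 °C, solubilized in isopropyl alcohol/HCl, and read at 570 nm. Single-point values are % viable cells at 1 μM. IC50s come from fitted full concentration-response curves; mean ± SD of 12 determinations from 3 experiments.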

HeLa [2] = assay: Cell cycle arrest in human HeLa cells assessed as accumulation at G2/M phase at 3 times IC50 value after 16 hrs using propidium iodide staining by FACS analysis; type: functional, cell-based
Outline: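 Cells were treated 16 h with vehicle or 3 × IC50 compound, washed in PBS, fixed in ice-cold 30:70 PBS/EtOH, and stored at −20 °C. They were then treated with RNase (100 μg/mL) for 30 min at RT and stained with propidium iodide (100 μg/mL) in PBS with 5 mM EDTA for 30 min in the dark. DNA content was read by flow cytometry, representative of three experiments.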

HeLa [3] = assay: Cytotoxicity against human HeLa cells assessed as cell viability after 48 hrs by MTT assay; type: functional, cell-based
SH-SY5Y [4] = assay: Cytotoxicity against human SH-SY5Y cells assessed as cell viability after 48 hrs by MTT assay; type: functional, cell-based; outline: as §1
[5] = target: T1, Tubulin alpha (Homo sapiens) (UniProt P0DPH7+P68366+Q71U36+P68363+Q9BQE3+Q6PEY2+A6NHL2+Q9NY65); assay: Inhibition of tubulin alpha in human SH-SY5Y cells assessed as inhibition of tubulin alpha polymerization at 3 times IC50 value after 24 hrs by immunofluorescence; type: cell-based
Outline: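 Cells were fixed in 3.7% paraformaldehyde for 20 min, permeabilized in ice-cold 80% MeOH, and blocked with 0.2% fish gelatine. Staining used anti-α-tubulin (1:1000, 20 min RT), then Alexa 488 anti-mouse with DRAQ5 nuclear stain. Imaging was by confocal microscopy with a 63× oil objective.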

[6] = target: T1, Tubulin alpha (Homo sapiens); assay: Inhibition of tubulin alpha polymerization in human HeLa cells assessed as decreased pelletable tubulin alpha fraction at 3 times IC50 value after 16 hrs by Western blotting in presence of paclitaxel; type: cell-based
Outline: (§2)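 Cells were grown 16 h with or without drug (3 × IC50), trypsinized, and lysed 10 min at RT in hypotonic buffer (20 mM Tris-HCl pH 6.8, 1 mM MgCl2, 2 mM EGTA, 0.5% NP-40, protease inhibitors) containing 4 μg/mL paclitaxel. Protein-normalized lysate (50 μg) was spun at 13 000 rpm for 15 min. Pellet (polymerized) and supernatant (free) fractions were run on 10% SDS-PAGE and blotted with anti-α-tubulin, read by chemiluminescence.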

[7] = target: T1, Tubulin alpha (Homo sapiens); assay: Inhibition of tubulin alpha polymerization in human HeLa cells assessed as increase in soluble tubulin alpha fraction at 3 times IC50 value after 16 hrs by Western blotting in presence of paclitaxel; type: cell-based; outline: as §2
[8] = Inhibition of tubulin alpha polymerization; conditions: concentration not given here

Structure (SMILES)	viability at 1 µM (SH-SY5Y [1]) [%]	IC50 (HeLa [3]) [nM]	IC50 (SH-SY5Y [4]) [nM]	other results
COc1cc(-c2cscc2-c2ccc(C)c(C)c2)cc(OC)c1OC	84	–	–	–
COc1ccc(-c2cscc2-c2cc(OC)c(OC)c(OC)c2)cc1O	29	200	79	Activity (HeLa [2]): Active; tubulin polymerization inhibition (qualitative call) [5]: Active; inhibition [6]: Active; inhibition [7]: Active
COc1cc(-c2cscc2-c2cc(OC)c(OC)c(OC)c2)cc(OC)c1OC	91	–	–	–
COc1cc(-c2cscc2-c2ccc(Cl)c(C(F)(F)F)c2)cc(OC)c1OC	91	–	–	–
COc1ccc(-c2cscc2-c2cc(OC)c(OC)c(OC)c2)c(OC)c1	90	–	–	–
COc1cc(-c2cscc2-c2ccc(SC)cc2)cc(OC)c1OC	51	–	–	–
COc1cc(-c2cscc2-c2ccc(C)c(F)c2)cc(OC)c1OC	30	420	310	Activity (HeLa [2]): Active
COc1cccc(-c2cscc2-c2cc(OC)c(OC)c(OC)c2)c1	49	–	–	–
COc1cc(-c2cscc2-c2ccc(OC(F)(F)F)cc2)cc(OC)c1OC	93	–	–	–
COc1ccc(C2=C(c3cc(OC)c(OC)c(OC)c3)CCC2)cc1O	33	300	37	Activity (HeLa [2]): Active; tubulin polymerization inhibition (qualitative call) [5]: Active; inhibition [6]: Active; inhibition [7]: Active
COc1ccc(-c2cscc2-c2cc(OC)c(OC)c(OC)c2)cc1OC	94	–	–	–
COc1cc(-c2cscc2-c2cccc3ncccc23)cc(OC)c1OC	100	–	–	–
COc1cc(-c2cscc2-c2cccc([N+](=O)[O-])c2)cc(OC)c1OC	108	–	–	–
COc1cccc(-c2cscc2-c2cc(OC)c(OC)c(OC)c2)c1F	28	430	330	–
COc1ccc(-c2cscc2-c2cc(OC)c(OC)c(OC)c2)cc1C	80	–	–	–
COc1ccc(-c2cscc2-c2cc(OC)c(OC)c(OC)c2)cn1	82	–	–	–

Structure (SMILES)	viability at 1 µM (SH-SY5Y [1]) [%]	IC50 (HeLa [3]) [nM]	IC50 (SH-SY5Y [4]) [nM]	other results
COc1cc(-c2cscc2-c2ccc(O)cc2)cc(OC)c1OC	93	–	–	–
COc1ccc(-c2cscc2-c2cc(OC)c(OC)c(OC)c2)cc1	31	420	480	–
COc1ccc(/C=C\c2cc(OC)c(OC)c(OC)c2)cc1O [COMBRETASTATIN A4]	23	1.7	2.3	Activity (HeLa [2]): Active; tubulin polymerization inhibition (qualitative call) [5]: Active; inhibition [6]: Active; inhibition [7]: Active
COc1cc(-c2cscc2-c2cccc(OC)c2OC)cc(OC)c1OC	90	–	–	–
COc1cc(-c2cscc2-c2cccc(C(F)(F)F)c2)cc(OC)c1OC	91	–	–	–
COc1cc(-c2cscc2-c2cccnc2)cc(OC)c1OC	109	–	–	–
COc1ccc(-c2ccoc2-c2cc(OC)c(OC)c(OC)c2)cc1O	23	3.1	2.4	Activity (HeLa [2]): Active; tubulin polymerization inhibition (qualitative call) [5]: Active; inhibition [6]: Active; inhibition [7]: Active
COc1cc(-c2cscc2-c2cccc3ccccc23)cc(OC)c1OC	83	–	–	–
COc1ccc(-c2occc2-c2cc(OC)c(OC)c(OC)c2)cc1	24	170	34	tubulin polymerization inhibition (qualitative call) [5]: Active
COc1cc(-c2cscc2-c2ccc3c(c2)OCCO3)cc(OC)c1OC	27	420	350	Activity (HeLa [2]): Active
COc1cc(-c2cscc2-c2cccc(C#N)c2)cc(OC)c1OC	97	–	–	–
COc1ccc(-c2occc2-c2cc(OC)c(OC)c(OC)c2)cc1O	20	20	9.4	Activity (HeLa [2]): Active; inhibition [8]: 50%; inhibition [6]: Active; inhibition [7]: Active
COc1ccc(-c2ccoc2-c2cc(OC)c(OC)c(OC)c2)cc1	23	17	28	–
COc1ccc(-c2cscc2-c2cc(OC)c(OC)c(OC)c2)cc1F	52	–	–	–
COc1cc(-c2cscc2-c2cnc3ccccc3c2)cc(OC)c1OC	45	–	–	–
COc1cc(-c2cscc2-c2ccc3c(c2)OCO3)cc(OC)c1OC	65	–	–	–
